From ChEMBL document CHEMBL1153408, “Molecular modeling studies and in vitro bioactivity evaluation of a set of novel 5-nitro-heterocyclic derivatives as anti-T. cruzi agents” (2009)

Experiments:
Format in all cases: functional
[1] = tested on: Trypanosoma cruzi; experiment: Antitrypanosomal activity against Trypanosoma cruzi Y epimastigotes assessed as parasite growth at 1 ug/ml after 24 hrs
Summary of the method: (§1)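 Y strain epimastigotes grown in LIT medium (pH 7.2, 10% FBS, 2% hemoglobin). Compounds dissolved in DMSO and diluted into LIT. Parasites added at an initial 10^6/mL and incubated at 28 °C for 24 h. Cells counted in a Neubauer chamber at 0 h and 24 h, in triplicate. Growth % = (L24 − L0) × 100/L0.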

[2] = tested on: Trypanosoma cruzi; experiment: Antitrypanosomal activity against Trypanosoma cruzi Y epimastigotes assessed as parasite growth at 10 ug/ml after 24 hrs; summary of the method: as §1
[3] = tested on: Trypanosoma cruzi; experiment: Antitrypanosomal activity against Trypanosoma cruzi Y epimastigotes assessed as parasite growth at 20 ug/ml after 24 hrs; summary of the method: as §1

SMILES | Parasite growth [1] [%] | Activity [2] [%] | Parasite growth over 24 h [3] [%]
O=C(N/N=C/c1ccc([N+](=O)[O-])s1)c1ccccc1 | 13 | 57.3 | 0
O=C(N/N=C/c1ccc([N+](=O)[O-])s1)c1ccc(Cl)cc1 | 4 | 0 | 0
COc1ccc(C(=O)N/N=C/c2ccc([N+](=O)[O-])s2)cc1 | 100 | 0 | 0
O=C(N/N=C/c1ccc([N+](=O)[O-])o1)c1ccccc1 | 0 | 0 | 0
NS(=O)(=O)c1ccc(C(=O)N/N=C/c2ccc([N+](=O)[O-])s2)cc1 | 16 | 18.2 | 19
O=C(N/N=C/c1ccc([N+](=O)[O-])o1)c1ccc(Cl)cc1 | 0 | 0 | 0
O=C(N/N=C/c1ccc([N+](=O)[O-])s1)c1ccc(C(F)(F)F)cc1 | 28.4 | 0 | 0
O=C(N/N=C/c1ccc([N+](=O)[O-])s1)c1ccc(O)cc1 | – | 56.6 | –
CN(C)c1ccc(C(=O)N/N=C/c2ccc([N+](=O)[O-])s2)cc1 | 10 | 43.6 | 0
N#Cc1ccc(C(=O)N/N=C/c2ccc([N+](=O)[O-])s2)cc1 | – | 0 | –
O=C(Cn1ccnc1[N+](=O)[O-])NCc1ccccc1 [BENZNIDAZOLE] | – | 30 | 3
